Laboratory results published in PubChem BioAssay.
Calls of active or inactive are those of the source.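 How the source made its calls, unless noted: active means Her2 level under about 52% in both replicate screens, with viability over 70% of control (limit read from the data); inconclusive means Her2 under the limit in one screen only, or viability under 70%; inactive means Her2 level above the set limit.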

How the values were obtained:
[1] = Her2 expression decrease, cell viability multiplex – SKBR3 breast tumor cells, AlphaScreen, ATP viability, primary screen (AID 461); conditions: SKBR3 Her2 protein level, 18-24 h, measured here: SKBR3 viability, ATP luminescence, at 10 µM;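 on Her2 level: lower value means less Her2 protein in the cells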;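 on viability: percent of carrier control wells set as 100% viability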
[2] = molecular target: Receptor tyrosine-protein kinase erbB-2 (Homo sapiens) (UniProt P04626); experiment: as above; conditions: 18-24 h, at 10 µM, stronger effect = lower value
[3] = reduced viability of SK-BR-3 breast cancer cells – cell-based, 24 h, human, pilot screen (AID 572;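 active means viability at or below 10% of carrier control in both of two separate runs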;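 further: compound exposure lasted between 18 and 24 h rather than exactly 24 h; 100% = carrier-treated control wells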); conditions: SK-BR-3 viability, CellTiter-Glo luminescence, at 10 µM, stronger effect = lower value
[4] = HUVEC growth inhibition – cell-based, human, primary screen (AID 575;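 active means viability at or below 30% in both replicate assays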;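 further: 100% = median of untreated cell wells with 0.1% DMSO on each plate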); conditions: HUVEC proliferation, CellTiter-Glo luminescence, 72 h; at 10 µM; stronger effect = lower value
In short: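 Timing: 72 h treatment at 37 °C; material: HUVEC primary cells; technique: CellTiter-Glo luminescence measuring cellular ATP; controls: vehicle and MePR control wells; measure: percent of median DMSO-control luminescence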

[5] = H69AR cell proliferation blockers – human, duplicate replicates, primary screen (AID 580;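 active means viability at or under a set limit in both replicates, limit being median viability minus 3 SD, cut at about 48% in these data, passing the limit was not always enough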;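 further: 100% = mean luminescence of untreated wells and 0% = no signal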); conditions: H69AR lung tumor cells viability, ATP luminescence, 72 h; at 10 µM; stronger effect = lower value
[6] = MRP1 drug-resistance reversers in H69AR cells – cell-based, doxorubicin co-treatment, pilot screen (AID 601;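 active means viability loss from added drug above about 55%, and viability with drug at most 40%, in both replicates, limit read from the data, passing the limit was not always enough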); conditions: CellTiter-Glo, 72 h, at 10 µM; for differential viability (reversal): stronger effect = higher value
[7] = yeast transport mutant growth inhibition pilot in 384-well plates, post-Golgi transport modulator project (AID 636; in the data active means inhibition above about 31%); conditions: absorbance 615 nm, about 18 h, stronger effect = higher value
[8] = growth suppression of yeast trafficking mutant, preliminary HTS, modulators of trafficking downstream of Golgi apparatus project, 1536-format plate, OD 615 nm (AID 637; in the data active means inhibition above about 30%); conditions: yeast transport mutant growth, absorbance 615 nm, 18 h; stronger effect = higher value
[9] = H69AR cells + 2 uM doxorubicin, measured here: viability with 2 uM doxorubicin, stronger effect = lower value
[10] = H69AR cells, compound alone cytotoxicity

Sequence of Receptor tyrosine-protein kinase erbB-2 (Homo sapiens) (P04626 whole entry, looked up): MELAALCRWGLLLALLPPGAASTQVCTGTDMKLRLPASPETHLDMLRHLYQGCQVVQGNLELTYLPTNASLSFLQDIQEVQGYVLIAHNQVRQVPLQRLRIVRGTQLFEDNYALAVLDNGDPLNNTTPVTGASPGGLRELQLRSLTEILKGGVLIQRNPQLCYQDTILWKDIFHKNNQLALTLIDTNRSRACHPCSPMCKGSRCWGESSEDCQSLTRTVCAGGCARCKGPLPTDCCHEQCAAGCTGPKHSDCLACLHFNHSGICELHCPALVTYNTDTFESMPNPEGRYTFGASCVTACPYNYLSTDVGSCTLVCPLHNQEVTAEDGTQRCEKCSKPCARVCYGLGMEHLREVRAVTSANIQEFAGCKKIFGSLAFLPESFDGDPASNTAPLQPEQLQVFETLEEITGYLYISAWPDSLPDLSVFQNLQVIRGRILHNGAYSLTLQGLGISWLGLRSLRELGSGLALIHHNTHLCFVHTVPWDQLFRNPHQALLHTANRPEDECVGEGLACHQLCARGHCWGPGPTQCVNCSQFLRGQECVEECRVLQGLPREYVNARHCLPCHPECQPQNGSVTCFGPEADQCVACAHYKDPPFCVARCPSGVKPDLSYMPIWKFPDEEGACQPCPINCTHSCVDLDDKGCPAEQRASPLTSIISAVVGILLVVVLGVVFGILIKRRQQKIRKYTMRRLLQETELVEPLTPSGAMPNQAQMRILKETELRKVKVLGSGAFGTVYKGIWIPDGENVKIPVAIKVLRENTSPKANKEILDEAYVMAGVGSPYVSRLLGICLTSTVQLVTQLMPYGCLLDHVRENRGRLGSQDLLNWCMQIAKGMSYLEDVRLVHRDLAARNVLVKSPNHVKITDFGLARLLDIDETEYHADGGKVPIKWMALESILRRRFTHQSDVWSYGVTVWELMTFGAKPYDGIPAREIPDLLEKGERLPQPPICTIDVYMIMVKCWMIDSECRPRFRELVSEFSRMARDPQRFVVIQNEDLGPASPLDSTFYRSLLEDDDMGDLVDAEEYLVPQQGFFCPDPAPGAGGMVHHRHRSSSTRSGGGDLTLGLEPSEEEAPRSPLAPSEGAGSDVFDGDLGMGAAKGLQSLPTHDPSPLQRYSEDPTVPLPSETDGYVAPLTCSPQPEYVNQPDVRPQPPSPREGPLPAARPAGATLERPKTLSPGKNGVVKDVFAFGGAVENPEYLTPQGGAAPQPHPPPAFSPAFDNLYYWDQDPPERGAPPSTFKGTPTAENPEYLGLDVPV

Row | Structure (SMILES) | viability [1] [%] | Her2 level [2] | viability [3] | viability [4] | viability [5] | differential viability (reversal) ([6]; H69AR cells + 2 uM doxorubicin) | viability [6, 9] [%] | viability [6, 10] [%] | inhibition [7] | inhibition [8]
1 | COCCOC(=O)/C=C1/NC(=O)CS1 | 96.5 | 94.5% (inactive) | 96.5% (inactive) | 106% (inactive) | 93.8% (inactive) | 4.28% (inactive) | 89.6 | 93.8 | -5.6% (inactive) | 1.48% (inactive)
2 | CC(C)OC(=O)CSc1nnc(-c2ccc(C(C)(C)C)cc2)n1N | 93 | 108% (inactive) | 93% (inactive) | 86.7% (inactive) | 88.4% (inactive) | 5.61% (inactive) | 82.8 | 88.4 | -2.6% (inactive) | -12.7% (inactive)
3 | O=C(c1ccc(Cl)c(F)c1F)N1CCCC1 | 88.5 | 106% (inactive) | 88.5% (inactive) | 98.4% (inactive) | 102% (inactive) | 11.3% (inactive) | 90.7 | 102 | -1.67% (inactive) | -10.2% (inactive)
4 | CCN(CCNC(=O)CS(=O)(=O)Cc1nc(-c2cccc(OC)c2)oc1C)c1ccccc1 | 97.5 | 105% (inactive) | 97.5% (inactive) | 78.4% (inactive) | 99% (inactive) | -10.6% (inactive) | 110 | 99 | -6.67% (inactive) | -0.48% (inactive)
5 | CC(=O)Nc1cccc(NC(=O)c2oc3ccccc3c2C)c1 | 81.5 | 92.5% (inactive) | 81.5% (inactive) | 76.8% (inactive) | 68.9% (inactive) | -12.4% (inactive) | 81.3 | 68.9 | -4.8% (inactive) | -1.43% (inactive)
6 | O=C(O)C1C2C=CC(O2)C1C(=O)NCc1ccc(Cl)cc1 (stereo not given) | 107 | 94.5% (inactive) | 107% (inactive) | 105% (inactive) | 104% (inactive) | 7.33% (inactive) | 96.6 | 104 | -5.87% (inactive) | 2.58% (inactive)
7 | COc1ccc(N(CC(=O)N2c3ccccc3CC2C)S(=O)(=O)c2c(C)noc2C)cc1 (stereo not given) | 88.5 | 88.5% (inactive) | 88.5% (inactive) | 70.3% (inactive) | 83% (inactive) | -16.9% (inactive) | 99.9 | 83 | -4.53% (inactive) | 1.97% (inactive)
8 | NC(=O)C1(N2CCCCC2)CCN(Cc2ccccc2Cl)CC1 | 102 | 77% (inactive) | 102% (inactive) | 87.8% (inactive) | 83.8% (inactive) | 3.07% (inactive) | 80.8 | 83.8 | -6.62% (inactive) | -1.17% (inactive)
9 | CCOCCCNC(=O)C1CCN(S(=O)(=O)N(CC(C)C)CC(C)C)CC1 | 121 | 100% (inactive) | 121% (inactive) | 97.9% (inactive) | 111% (inactive) | 24% (inactive) | 87.3 | 111 | -4.13% (inactive) | 2.1% (inactive)
10 | CC(=O)Nc1c(O)nc(SCC(=O)Nc2nnc(CC(C)C)s2)[nH]c1=O | 86.5 | 99.5% (inactive) | 86.5% (inactive) | 98.2% (inactive) | 93.6% (inactive) | -8.89% (inactive) | 102 | 93.6 | 3.2% (inactive) | 22.4% (inactive)
11 | CCn1c(=O)n(CC(=O)Nc2cc(OC)ccc2OC)c(=O)c2ccccc21 | 110 | 77% (inactive) | 110% (inactive) | 86% (inactive) | 87.4% (inactive) | 17.7% (inactive) | 69.7 | 87.4 | -0.66% (inactive) | -0.32% (inactive)
12 | CC(C)(O)C1=NOC(c2ccccc2)C1 (stereo not given) | 98 | 108% (inactive) | 98% (inactive) | 76.2% (inactive) | 71.1% (inactive) | -14.7% (inactive) | 85.8 | 71.1 | -2.57% (inactive) | 1.31% (inactive)
13 | COc1ccc(C(=O)N2CCN(C3CCC(c4ccccc4)CC3)CC2)cc1OC (stereo not given) | 108 | 93% (inactive) | 108% (inactive) | 95.2% (inactive) | 83% (inactive) | -2.52% (inactive) | 85.6 | 83 | -4.16% (inactive) | -3.67% (inactive)
14 | CCOC(=O)N1CCN(c2nc(-c3ccc(Cl)cc3)cs2)CC1 | 79.5 | 125% (inactive) | 79.5% (inactive) | 98.3% (inactive) | 89.1% (inactive) | -9.49% (inactive) | 98.6 | 89.1 | -4.23% (inactive) | -7.83% (inactive)
